Experimental data published in ChEMBL document CHEMBL5705885, “CYT387, a selective JAK1/JAK2 inhibitor: in vitro assessment of kinase selectivity and preclinical studies using cell lines and primary cells from polycythemia vera patients” (Leukemia, 2009).

How the values were obtained:
[1] = biological target: Mitogen-activated protein kinase kinase kinase 8 (Homo sapiens, UniProt P41279); details: dose 100.0 nM
[2] = biological target: Mitogen-activated protein kinase kinase kinase kinase 2 (Homo sapiens) (UniProt Q12851); details: dose 100.0 nM
[3] = biological target: Protein kinase C beta type (Homo sapiens, UniProt P05771); assay: Inhibition of PRKCB1 (unknown origin)
[4] = biological target: T1, Calcium/calmodulin-dependent protein kinase type 1D (Homo sapiens, UniProt Q8IU85); details: dose 100.0 nM
SRSF protein kinase 2 = SRSF protein kinase 2 (Homo sapiens, UniProt P78362); assay: Inhibition of SRPK2 (unknown origin)
[5] = biological target: Tyrosine-protein kinase Blk (Homo sapiens, UniProt P51451); assay: Inhibition of BLK (unknown origin)
[6] = biological target: Activin receptor type-1B (Homo sapiens) (UniProt P36896); details: dose 100.0 nM
[7] = biological target: Platelet-derived growth factor receptor alpha (Homo sapiens, UniProt P16234); details: dose 100.0 nM
Aurora kinase B = Aurora kinase B (Homo sapiens, UniProt Q96GD4); assay: Inhibition of AURKB (unknown origin)
SRSF protein kinase 1 = SRSF protein kinase 1 (Homo sapiens, UniProt Q96SB4); assay: Inhibition of SRPK1 (unknown origin)
[8] = biological target: Casein kinase II subunit alpha (Homo sapiens, UniProt P68400); assay: Inhibition of CSNK2A1 (unknown origin)
[9] = biological target: Beta-adrenergic receptor kinase 1 (Homo sapiens, UniProt P25098); assay: Inhibition of ADRBK1 (unknown origin)
[10] = biological target: Serine/threonine-protein kinase Sgk3 (Homo sapiens, UniProt Q96BR1); assay: Inhibition of SGKL (unknown origin)
[11] = biological target: T1, Calcium/calmodulin-dependent protein kinase type 1D; assay: Inhibition of CAMK1 delta (unknown origin)
[12] = Antiproliferative activity against human CHRF-288-11 cells harboring JAK2T875N mutant measured after 72 hrs by Alamar blue staining based analysis; assay type: functional, cell-based; details: CHRF-288-11, 72 h
How it was run: (§1)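 Cells were exposed for 72 h at 37 °C under 5% CO2 to compound made up as DMSO stock and diluted in culture medium. Proliferation was then read by Alamar Blue.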

[13] = biological target: Tyrosine-protein kinase FRK (Homo sapiens, UniProt P42685); assay: Inhibition of FRK (unknown origin)
[14] = biological target: Serine/threonine-protein kinase BRSK1 (Homo sapiens, UniProt Q8TDC3); assay: Inhibition of BRSK1 (unknown origin)
[15] = biological target: Macrophage-stimulating protein receptor (Homo sapiens, UniProt Q04912); assay: Inhibition of MST1R (unknown origin)
[16] = biological target: Tyrosine-protein kinase SYK (Homo sapiens, UniProt P43405); details: dose 100.0 nM
[17] = biological target: Ephrin type-B receptor 1 (Homo sapiens) (UniProt P54762); details: dose 100.0 nM
[18] = biological target: Serine/threonine-protein kinase B-raf (Homo sapiens, UniProt P15056); assay: Inhibition of BRAF (unknown origin)
[19] = biological target: Tyrosine-protein kinase Fes/Fps (Homo sapiens, UniProt P07332); assay: Inhibition of FES (unknown origin)
[20] = biological target: Serine/threonine-protein kinase D1 (Homo sapiens, UniProt Q15139); assay: Inhibition of PRKD1 (unknown origin)
[21] = biological target: T2, Macrophage colony-stimulating factor 1 receptor (Homo sapiens, UniProt P07333); assay: Inhibition of CSF1R (unknown origin)
[22] = biological target: Serine/threonine-protein kinase pim-1 (Homo sapiens, UniProt P11309); assay: Inhibition of PIM1 (unknown origin)
[23] = biological target: Serine/threonine-protein kinase D2 (Homo sapiens, UniProt Q9BZL6); assay: Inhibition of PRKD2 (unknown origin)
[24] = biological target: Muscle, skeletal receptor tyrosine-protein kinase (Homo sapiens, UniProt O15146); assay: Inhibition of MUSK (unknown origin)
[25] = biological target: Misshapen-like kinase 1 (Homo sapiens) (UniProt Q8N4C8); details: dose 100.0 nM
[26] = biological target: Dual specificity protein kinase CLK1 (Homo sapiens, UniProt P49759); assay: Inhibition of CLK1 (unknown origin)
[27] = biological target: Dual specificity tyrosine-phosphorylation-regulated kinase 3 (Homo sapiens, UniProt O43781); assay: Inhibition of DYRK3 (unknown origin)
[28] = biological target: Homeodomain-interacting protein kinase 1 (Homo sapiens, UniProt Q86Z02); assay: Inhibition of HIPK1 (unknown origin)
[29] = biological target: Mitogen-activated protein kinase 9 (Homo sapiens) (UniProt P45984); details: dose 100.0 nM
[30] = biological target: Tyrosine-protein kinase Fgr (Homo sapiens) (UniProt P09769); details: dose 100.0 nM
[31] = biological target: MAP kinase-activated protein kinase 5 (Homo sapiens, UniProt Q8IW41); assay: Inhibition of MAPKAPK5 (unknown origin)
[32] = biological target: Serine/threonine-protein kinase BRSK1 (Homo sapiens) (UniProt Q8TDC3); details: dose 100.0 nM
[33] = biological target: Casein kinase I isoform gamma-1 (Homo sapiens, UniProt Q9HCP0); assay: Inhibition of CSNK1G1 (unknown origin)
[34] = biological target: Serine/threonine-protein kinase Nek2 (Homo sapiens, UniProt P51955); assay: Inhibition of NEK2 (unknown origin)
[35] = biological target: Cyclin-dependent kinase 5/CDK5 activator 1 (Homo sapiens) (UniProt Q00535+Q15078); details: dose 100.0 nM
[36] = biological target: Tyrosine-protein kinase ABL1 (Homo sapiens) (UniProt P00519); details: dose 100.0 nM
[37] = biological target: Dual specificity protein kinase CLK3 (Homo sapiens, UniProt P49761); assay: Inhibition of CLK3 (unknown origin)
[38] = biological target: Interleukin-1 receptor-associated kinase 4 (Homo sapiens, UniProt Q9NWZ3); assay: Inhibition of IRAK4 (unknown origin)
[39] = biological target: T2, Macrophage colony-stimulating factor 1 receptor; details: dose 100.0 nM
[40] = biological target: Protein kinase C gamma type (Homo sapiens, UniProt P05129); details: dose 100.0 nM
[41] = biological target: Serine/threonine-protein kinase Nek6 (Homo sapiens, UniProt Q9HC98); assay: Inhibition of NEK6 (unknown origin)
[42] = biological target: Ribosomal protein S6 kinase beta-1 (Homo sapiens, UniProt P23443); details: dose 100.0 nM
CMK = assay: Antiproliferative activity against human CMK cells harboring JAK3A572V mutant measured after 72 hrs by Alamar blue staining based analysis; assay type: functional, cell-based
How it was run: as §1

[43] = biological target: Ribosomal protein S6 kinase alpha-3 (Homo sapiens, UniProt P51812); assay: Inhibition of RPS6KA3 (unknown origin)
Sequence of Ribosomal protein S6 kinase alpha-3 (P51812 whole entry): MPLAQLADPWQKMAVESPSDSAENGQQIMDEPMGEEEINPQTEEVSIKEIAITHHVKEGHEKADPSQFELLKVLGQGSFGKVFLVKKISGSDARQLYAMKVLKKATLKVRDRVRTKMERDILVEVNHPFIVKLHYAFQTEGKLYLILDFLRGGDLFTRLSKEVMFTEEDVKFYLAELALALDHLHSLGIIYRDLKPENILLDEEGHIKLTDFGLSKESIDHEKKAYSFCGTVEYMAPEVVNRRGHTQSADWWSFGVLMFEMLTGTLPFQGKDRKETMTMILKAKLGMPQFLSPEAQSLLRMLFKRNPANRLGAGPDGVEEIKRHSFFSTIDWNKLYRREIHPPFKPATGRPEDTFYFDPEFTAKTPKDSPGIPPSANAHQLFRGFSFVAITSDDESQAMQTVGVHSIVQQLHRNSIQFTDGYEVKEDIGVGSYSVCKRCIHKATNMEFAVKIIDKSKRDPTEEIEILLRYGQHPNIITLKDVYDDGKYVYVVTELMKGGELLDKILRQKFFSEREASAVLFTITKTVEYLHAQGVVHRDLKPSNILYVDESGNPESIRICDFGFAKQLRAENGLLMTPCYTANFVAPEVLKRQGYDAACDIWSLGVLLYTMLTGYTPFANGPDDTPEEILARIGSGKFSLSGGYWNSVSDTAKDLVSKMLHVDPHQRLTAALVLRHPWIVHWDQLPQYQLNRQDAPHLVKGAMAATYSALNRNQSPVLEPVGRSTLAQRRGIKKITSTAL

T2 sequence (P07333 whole entry): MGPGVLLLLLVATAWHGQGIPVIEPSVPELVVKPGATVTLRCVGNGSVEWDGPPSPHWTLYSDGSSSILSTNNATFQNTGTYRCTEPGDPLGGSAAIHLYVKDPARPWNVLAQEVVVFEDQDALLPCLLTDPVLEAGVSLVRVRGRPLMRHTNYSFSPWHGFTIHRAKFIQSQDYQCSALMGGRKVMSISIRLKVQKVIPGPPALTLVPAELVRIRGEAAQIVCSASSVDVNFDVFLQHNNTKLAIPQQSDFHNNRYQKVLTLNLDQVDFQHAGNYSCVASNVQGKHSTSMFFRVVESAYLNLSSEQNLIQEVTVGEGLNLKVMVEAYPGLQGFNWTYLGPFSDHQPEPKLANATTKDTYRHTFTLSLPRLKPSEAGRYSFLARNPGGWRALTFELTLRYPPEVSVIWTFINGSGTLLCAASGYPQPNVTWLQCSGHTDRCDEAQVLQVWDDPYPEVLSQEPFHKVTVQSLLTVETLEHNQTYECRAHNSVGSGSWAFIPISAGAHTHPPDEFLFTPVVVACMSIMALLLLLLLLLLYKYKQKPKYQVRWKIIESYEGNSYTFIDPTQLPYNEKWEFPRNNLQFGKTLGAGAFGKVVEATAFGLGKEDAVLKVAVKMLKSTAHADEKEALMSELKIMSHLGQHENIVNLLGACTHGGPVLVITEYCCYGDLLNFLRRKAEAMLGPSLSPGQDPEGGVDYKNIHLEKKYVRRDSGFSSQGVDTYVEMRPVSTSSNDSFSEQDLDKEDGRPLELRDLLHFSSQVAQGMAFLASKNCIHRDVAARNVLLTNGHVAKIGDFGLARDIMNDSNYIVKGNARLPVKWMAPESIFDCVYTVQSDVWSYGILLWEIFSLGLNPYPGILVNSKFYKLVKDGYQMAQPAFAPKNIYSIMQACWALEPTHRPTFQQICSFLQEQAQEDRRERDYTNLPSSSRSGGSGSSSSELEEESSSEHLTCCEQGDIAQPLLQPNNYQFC
Sequence of Protein kinase C beta type (P05771 whole entry): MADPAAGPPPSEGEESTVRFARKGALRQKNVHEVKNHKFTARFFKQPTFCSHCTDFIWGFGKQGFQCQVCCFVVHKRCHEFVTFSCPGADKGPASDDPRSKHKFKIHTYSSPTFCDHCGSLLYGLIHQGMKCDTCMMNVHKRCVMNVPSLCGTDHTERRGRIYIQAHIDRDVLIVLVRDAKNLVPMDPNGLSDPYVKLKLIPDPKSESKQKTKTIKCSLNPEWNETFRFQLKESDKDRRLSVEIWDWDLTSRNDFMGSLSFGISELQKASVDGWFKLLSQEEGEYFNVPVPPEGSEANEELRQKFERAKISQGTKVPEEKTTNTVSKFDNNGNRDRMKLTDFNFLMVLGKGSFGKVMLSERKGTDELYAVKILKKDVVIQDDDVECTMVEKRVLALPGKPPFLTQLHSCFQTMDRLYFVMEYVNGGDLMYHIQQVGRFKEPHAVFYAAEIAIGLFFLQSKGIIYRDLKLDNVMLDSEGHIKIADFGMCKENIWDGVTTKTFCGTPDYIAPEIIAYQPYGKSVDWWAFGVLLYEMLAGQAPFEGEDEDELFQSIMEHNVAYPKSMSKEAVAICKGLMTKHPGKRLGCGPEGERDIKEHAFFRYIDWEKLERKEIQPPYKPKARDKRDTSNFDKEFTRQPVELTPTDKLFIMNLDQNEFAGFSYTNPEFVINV
Sequence of Serine/threonine-protein kinase B-raf (P15056 whole entry): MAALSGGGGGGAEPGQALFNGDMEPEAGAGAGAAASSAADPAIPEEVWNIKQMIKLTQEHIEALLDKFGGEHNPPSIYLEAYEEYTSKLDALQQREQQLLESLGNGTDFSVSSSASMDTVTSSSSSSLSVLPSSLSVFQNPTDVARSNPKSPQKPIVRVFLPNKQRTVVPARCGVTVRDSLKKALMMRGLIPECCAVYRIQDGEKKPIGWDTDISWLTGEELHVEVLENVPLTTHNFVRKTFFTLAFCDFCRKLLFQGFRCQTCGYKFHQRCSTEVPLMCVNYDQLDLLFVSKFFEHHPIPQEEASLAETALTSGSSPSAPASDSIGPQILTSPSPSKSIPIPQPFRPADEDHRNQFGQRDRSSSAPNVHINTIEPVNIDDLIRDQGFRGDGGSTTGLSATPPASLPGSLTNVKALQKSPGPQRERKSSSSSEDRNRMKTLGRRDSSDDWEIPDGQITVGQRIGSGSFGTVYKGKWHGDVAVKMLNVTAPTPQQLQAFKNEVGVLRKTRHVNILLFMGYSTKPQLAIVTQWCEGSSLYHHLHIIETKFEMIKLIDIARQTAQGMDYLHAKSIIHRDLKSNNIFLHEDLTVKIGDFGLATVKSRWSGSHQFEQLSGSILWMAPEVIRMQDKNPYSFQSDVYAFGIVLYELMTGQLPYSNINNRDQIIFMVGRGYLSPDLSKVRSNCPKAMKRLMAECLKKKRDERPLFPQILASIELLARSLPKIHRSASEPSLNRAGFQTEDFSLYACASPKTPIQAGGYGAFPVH
Sequence of Casein kinase I isoform gamma-1 (Q9HCP0 whole entry, canonical isoform): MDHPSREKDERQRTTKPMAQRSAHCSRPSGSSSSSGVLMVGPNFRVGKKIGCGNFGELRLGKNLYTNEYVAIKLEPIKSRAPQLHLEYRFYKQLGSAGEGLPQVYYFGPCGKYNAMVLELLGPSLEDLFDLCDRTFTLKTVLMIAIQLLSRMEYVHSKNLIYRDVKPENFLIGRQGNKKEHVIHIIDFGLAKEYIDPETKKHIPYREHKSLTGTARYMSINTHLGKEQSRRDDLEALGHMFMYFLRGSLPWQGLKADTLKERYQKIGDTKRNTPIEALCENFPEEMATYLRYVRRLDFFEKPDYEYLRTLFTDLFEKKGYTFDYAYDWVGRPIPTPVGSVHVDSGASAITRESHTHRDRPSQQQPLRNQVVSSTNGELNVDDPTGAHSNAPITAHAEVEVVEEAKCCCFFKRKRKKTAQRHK
Sequence of Serine/threonine-protein kinase pim-1 (P11309 whole entry): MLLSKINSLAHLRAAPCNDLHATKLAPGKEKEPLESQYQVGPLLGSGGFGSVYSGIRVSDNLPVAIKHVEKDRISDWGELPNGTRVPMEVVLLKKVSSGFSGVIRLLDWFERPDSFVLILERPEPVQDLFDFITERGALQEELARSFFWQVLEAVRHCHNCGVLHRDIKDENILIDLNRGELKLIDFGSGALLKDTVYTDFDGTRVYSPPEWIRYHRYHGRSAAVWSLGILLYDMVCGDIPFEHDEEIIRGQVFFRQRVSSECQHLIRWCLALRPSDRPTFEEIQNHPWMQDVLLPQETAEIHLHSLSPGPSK
Sequence of Serine/threonine-protein kinase D2 (Q9BZL6 whole entry): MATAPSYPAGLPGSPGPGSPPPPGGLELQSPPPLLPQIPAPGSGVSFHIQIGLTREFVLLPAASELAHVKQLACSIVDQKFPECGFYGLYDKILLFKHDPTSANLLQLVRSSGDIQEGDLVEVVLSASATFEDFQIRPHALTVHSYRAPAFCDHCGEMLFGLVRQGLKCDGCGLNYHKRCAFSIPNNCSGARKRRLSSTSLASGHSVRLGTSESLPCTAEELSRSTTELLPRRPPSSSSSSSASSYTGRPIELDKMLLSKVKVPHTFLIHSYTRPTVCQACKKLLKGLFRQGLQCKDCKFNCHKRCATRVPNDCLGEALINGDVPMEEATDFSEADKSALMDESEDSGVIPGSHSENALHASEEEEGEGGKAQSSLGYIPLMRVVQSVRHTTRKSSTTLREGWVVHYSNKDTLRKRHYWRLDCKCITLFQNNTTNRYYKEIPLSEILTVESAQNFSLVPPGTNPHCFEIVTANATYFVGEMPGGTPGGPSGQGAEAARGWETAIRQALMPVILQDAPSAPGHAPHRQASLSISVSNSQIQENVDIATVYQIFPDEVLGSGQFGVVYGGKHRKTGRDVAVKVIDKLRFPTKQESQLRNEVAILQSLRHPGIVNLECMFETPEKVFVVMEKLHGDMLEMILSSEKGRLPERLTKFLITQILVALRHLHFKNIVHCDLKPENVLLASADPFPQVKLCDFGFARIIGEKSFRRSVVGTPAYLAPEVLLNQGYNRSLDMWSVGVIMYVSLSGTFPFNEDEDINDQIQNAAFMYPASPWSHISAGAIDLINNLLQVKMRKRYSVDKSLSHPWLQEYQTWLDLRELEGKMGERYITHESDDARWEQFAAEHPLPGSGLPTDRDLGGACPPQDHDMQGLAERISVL

inhibition [1]: < 50% | inhibition [2]: < 50% | IC50 [3]: > 1000 nM | inhibition [4]: < 50% | IC50 (SRSF protein kinase 2): > 1000 nM | IC50 [5]: > 1000 nM | inhibition [6]: < 50% | inhibition [7]: < 50% | IC50 (Aurora kinase B): < 1000 nM | IC50 (SRSF protein kinase 1): > 1000 nM | IC50 [8]: > 1000 nM | IC50 [9]: > 1000 nM | IC50 [10]: > 1000 nM | IC50 [11]: < 1000 nM | IC50 [13]: > 1000 nM | IC50 [14]: < 1000 nM | IC50 [15]: < 1000 nM | inhibition [16]: < 50% | inhibition [17]: < 50% | IC50 [18]: < 1000 nM | IC50 [19]: > 1000 nM | IC50 [20]: < 100 nM | IC50 [21]: < 1000 nM | IC50 [22]: > 1000 nM | IC50 [23]: < 1000 nM | IC50 [24]: < 1000 nM | inhibition [25]: < 50% | IC50 [26]: < 1000 nM | IC50 [27]: > 1000 nM | IC50 [28]: < 1000 nM | inhibition [29]: < 50% | inhibition [30]: < 50% | IC50 [31]: > 1000 nM | inhibition [32]: < 50% | IC50 [33]: > 1000 nM | IC50 [34]: > 1000 nM | inhibition [35]: < 50% | inhibition [36]: < 50% | IC50 [37]: > 1000 nM | IC50 [38]: > 1000 nM | inhibition [39]: < 50% | inhibition [40]: < 50% | IC50 [41]: > 1000 nM | inhibition [42]: < 50% | IC50 [43]: > 1000 nM
SMILES: N#CCNC(=O)c1ccc(-c2ccnc(Nc3ccc(N4CCOCC4)cc3)n2)cc1 [MOMELOTINIB]
IC50 [12]: 1 nM | IC50 (CMK): 700 nM
